Reference: ChEMBL document CHEMBL3853338 (Bioorg Med Chem Lett, 2016)
Active and inactive are the calls of the source. No cut-off for these calls is given here.

Assays:
[1] = Plasma concentration in Sprague-Dawley rat plasma at 10 mg/kg, iv after 30 mins by LC-MS/MS analysis; type: ADME, organism-based
In short: (§1)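 Healthy male Sprague Dawley rats, n = 3 per time point, given 10 mg/kg IV; brain and plasma sampled at 30, 90 and 180 min post dose; drug levels by LC–MS/MS (plasma ng/ml, brain ng/g). AUC summed from straight-line segments joining the three time points.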

[2] = Plasma concentration in Sprague-Dawley rat plasma at 10 mg/kg, iv after 90 mins by LC-MS/MS analysis; type: ADME, organism-based; in short: as §1
[3] = Plasma concentration in Sprague-Dawley rat plasma at 10 mg/kg, iv after 180 mins by LC-MS/MS analysis; type: ADME, organism-based; in short: as §1
[4] = Drug level in Sprague-Dawley rat brain at 10 mg/kg, iv after 30 mins by LC-MS/MS analysis; type: ADME, organism-based; conditions: read-out: Drug uptake; in short: as §1
[5] = Drug level in Sprague-Dawley rat brain at 10 mg/kg, iv after 90 mins by LC-MS/MS analysis; type: ADME, organism-based; conditions: read-out: Drug uptake; in short: as §1
[6] = Drug level in Sprague-Dawley rat brain at 10 mg/kg, iv after 180 mins by LC-MS/MS analysis; type: ADME, organism-based; conditions: read-out: Drug uptake; in short: as §1
[7] = Ratio of AUC in brain to plasma of Sprague-Dawley rat at 10 mg/kg, iv after 30 to 180 mins by LC-MS/MS analysis; type: ADME, organism-based; conditions: read-out: Ratio AUC
In short: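 Male Sprague Dawley rats (n = 3 per time point) dosed IV at 10 mg/kg; brain and plasma taken 30, 90, 180 min after dosing and assayed by LC–MS/MS; three-point linear-segment AUCs computed; ratio = AUCbrain divided by AUCplasma.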

[8] = Ratio of temozolomide AUC to compound AUC for drug level in brain of Sprague-Dawley rat; type: ADME; conditions: in vivo
[9] = tested on: U-87MG ATCC; test: Induction of DNA alkylation in human U87MG cells assessed as increase in O6-MedG formation at 10 to 100 uM after 3 hrs by LC-MS/MS analysis; type: cell-based
In short: (§2)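 U87 MG cells incubated with 10 or 100 µM for 3 h at 37 °C, washed, lysed; genomic DNA isopropanol-extracted, hydrolysed 30 min at 37 °C with nuclease P1 and alkaline phosphatase (ammonium acetate/ZnCl2, pH 5.3); [H]O6-MedG internal standard added; O6-MedG peak area by LC–MS/MS.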

[10] = AUC in Sprague-Dawley rat plasma at 10 mg/kg, iv after 30 to 180 mins by LC-MS/MS analysis; type: ADME, organism-based; conditions: in vivo; in short: as §1
[11] = AUC in Sprague-Dawley rat brain at 10 mg/kg, iv after 30 to 180 mins by LC-MS/MS analysis; type: ADME, organism-based; in short: as §1
[12] = tested on: U-87MG ATCC; test: Induction of DNA alkylation in human U87MG cells assessed as increase in O6-MedG formation at 10 uM after 3 hrs by LC-MS/MS analysis; type: cell-based; in short: as §2
[13] = Fraction unbound in mouse brain assessed as compound level in insoluble tissue fraction at 10 uM after 1 hr by LC-MS/MS analysis; type: ADME, tissue-based; conditions: in the assay text read “soluble supernatant fraction” for “insoluble tissue fraction”
In short: (§3)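 Compound at 10 µM incubated 1 h at 37 °C with homogenized mouse brain tissue in HBSS (1% final DMSO); after centrifugation, percent of compound in insoluble tissue fraction and soluble supernatant determined by LC–MS/MS.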

[14] = Drug level in mouse brain assessed as compound level in soluble tissue fraction at 10 uM after 1 hr by LC-MS/MS analysis; type: ADME, tissue-based; in short: as §3
[15] = Cytotoxicity against human U87MG cells assessed as inhibition of cell growth at 100 uM after 72 hrs by MTS assay; type: functional, U-87MG ATCC; conditions: U-87 MG, read-out: GI
In short: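 U87 MG cells exposed to 100 µM compound for 72 h; growth read by MTS CellTiter 96 assay; treated-cell mean growth (n = 3) divided by vehicle-treated growth (n = 3, set to 100%); SD of three replicates.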

[16] = Drug level in rat brain at 106 umol/kg, iv measured 3 hrs post dose by LC-MS/MS analysis; type: ADME, organism-based; conditions: in vivo
In short: (§4)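 Rats (n = 1 per compound per dose) dosed IV at 10, 20 and 40 mg/kg; brain collected 3 h post dose; brain drug concentration and O6-MedG (peak area) measured by LC–MS/MS.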

[17] = tested on: U-87MG ATCC; test: Induction of DNA alkylation in human U87MG cells assessed as increase in N7-MedG formation after 3 hrs by LC-MS/MS analysis; type: cell-based
[18] = tested on: U-87MG ATCC; test: Antitumor activity against human U87MG cells orthotopically xenografted in Harlan nude mouse brain assessed as induction of slow tumor growth at 50 umol/kg, iv administered once daily for 5 days; type: functional, organism-based
In short: (§5)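 Orthotopic model: one million luciferase-expressing U87 MG cells surgically implanted into brains of female Harlan nude mice; dosing from day 26 (mean tumor 10.1 mm3), IV in 50% PEG400, once daily ×5; vehicle group dosed IV. Tumor volume by MRI, body weight and mortality tracked; survival followed to day 63, log-rank Mantel–Cox test.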

[19] = tested on: U-87MG ATCC; test: Antitumor activity against human U87MG cells orthotopically xenografted in Harlan nude mouse brain assessed as increase in mouse survival at 50 umol/kg, iv administered once daily for 5 days; type: functional, organism-based; in short: as §5
[20] = tested on: Rattus norvegicus; test: Increase in O6-MedG formation in rat brain at 51.5 to 206 umol/kg, iv measured 3 hrs post dose by LC-MS/MS analysis; type: functional, organism-based; in short: as §4
[21] = Drug level in rat brain at 103 umol/kg, iv measured 3 hrs post dose by LC-MS/MS analysis; type: ADME, organism-based; conditions: in vivo; in short: as §4
[22] = Ratio of AUC in human brain to plasma by reversed-phase HPLC analysis
[23] = Ratio of AUC in brain to plasma of Sprague-Dawley rat administered as single dose

concentration at 0.5 h [1] | concentration at 1.5 h [2] | concentration at 3 h [3] | concentration at 0.5 h [4] | concentration at 1.5 h [5] | concentration at 3 h [6] | Kp [7] | Ratio AUC [8] | AUC [10] | AUC [11] | fraction unbound at 1 h, 10 µM [13] | Drug uptake [14] | SMILES | Activity [9] | also measured
3630 ng/mL | 2140 ng/mL | 539 ng/mL | 3150 ng/g | 1700 ng/g | 401 ng/g | 0.82 | 1.4 | 4890 ng·h/g | 4010 ng·h/mL |  |  | Cc1ccc2c(c1)c1c(n2C)CCN(CCNC(=O)c2ncn3c(=O)n(C)nnc23)C1 | Active | 
1090 ng/mL | 302 ng/mL | 99.2 ng/mL | 1100 ng/g | 142 ng/g | 32.7 ng/g | 0.75 | 7.5 | 998 ng·h/g | 750 ng·h/mL |  |  | Cc1ccc2[nH]c3c(c2c1)CN(CCNC(=O)c1ncn2c(=O)n(C)nnc12)CC3 | Active | 
531 ng/mL | 438 ng/mL | 347 ng/mL | 4950 ng/g | 4830 ng/g | 3570 ng/g | 10.4 | 0.5 | 1070 ng·h/g | 11200 ng·h/mL | 0.03 | 3% | Cn1nnc2c(C(=O)N3CCc4c(n(C5CC5)c5c(Cl)cc(Cl)cc45)C3)ncn2c1=O |  | Activity [12]: Active
 |  |  |  |  |  |  |  |  |  | 0.01 | 1% | Nc1[nH]cnc1C(=O)N1CCc2c(n(C3CC3)c3c(Cl)cc(Cl)cc23)C1 |  | 
 |  |  |  |  |  |  |  |  |  | 0.01 | 1% | Cc1ccc2c(c1)c1c(n2C)CN(C(=O)c2nc[nH]c2N)CC1 |  | 
 |  |  |  |  |  |  |  |  |  | 0.48 | 48% | NC(=O)c1[nH]cnc1N |  | 
399 ng/mL | 123 ng/mL | 43.7 ng/mL | 574 ng/g | 162 ng/g | 47.5 ng/g | 1.36 | 10.8 | 386 ng·h/g | 525 ng·h/mL | 0.11 | 11% | CN1CCc2c(n(CCNC(=O)c3ncn4c(=O)n(C)nnc34)c3ccc(Cl)cc23)C1 |  | 
483 ng/mL | 256 ng/mL | 119 ng/mL | 2020 ng/g | 945 ng/g | 372 ng/g | 3.79 | 2.3 | 650 ng·h/g | 2470 ng·h/mL | 0.02 | 2% | Cc1ccc2c(c1)c1c(n2C)CN(C(=O)c2ncn3c(=O)n(C)nnc23)CC1 | Active | inhibition of growth at 100 µM [15]: 27.3%; Drug uptake [16]: Active
12800 ng/mL | 6480 ng/mL | 3100 ng/mL | 4210 ng/g | 2300 ng/g | 912 ng/g | 0.34 |  |  |  | 0.5 | 50% | Cn1nnc2c(C(N)=O)ncn2c1=O [TEMOZOLOMIDE] | Dose-dependent effect | Activity [17]: Active; Activity [18]: Active; Activity [19]: Active; Activity [20]: Active; Drug uptake [21]: Active; Kp [22]: 20; Kp [23]: 35
 |  |  |  |  |  |  |  |  |  | 0.07 | 7% | CN1CCc2c(n(CCNC(=O)c3nc[nH]c3N)c3ccc(Cl)cc23)C1 |  | 
850 ng/mL | 387 ng/mL | 67.1 ng/mL | 517 ng/g | 243 ng/g | 101 ng/g | 0.67 | 8.9 | 959 ng·h/g | 638 ng·h/mL |  |  | Cc1ccc2c(c1)c1c(n2CCNC(=O)c2ncn3c(=O)n(C)nnc23)CCN(C)C1 | Active | 
